This note sets out measurements from ChEMBL document CHEMBL1138558, “Synthesis of some new 1,2,4-triazoles, their Mannich and Schiff bases and evaluation of their antimicrobial activities” (2009).

The source made the active and inactive calls. No cut-off for these calls is given here.

One experiment has as its system Escherichia coli. The experiment is described as follows: Antimicrobial activity against Escherichia coli ATCC 25922 at 10 mg/mL after 18 hrs by agar-well diffusion method. Format: functional.
Conditions: not given
The method in brief: (§1)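 Agar-well diffusion: each bacterium suspended in Mueller Hinton broth at about 10⁶ cfu/mL, flood-inoculated onto Mueller Hinton agar and dried. 5-mm wells were cut with a sterile cork-borer and filled with the test solution. Plates were incubated 18 h at 35 °C. The read-out was the diameter of the inhibition zone.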
Background: Agar diffusion results depend on both activity and mobility in agar.
Regarding `NNC(=O)CSc1nnc(-c2ccncc2)n1-c1ccccc1`, the “inhibition zone (IZ)” value was “inactive”.
Same read-out and setting: the entry for `O=C(CSc1nnc(-c2ccncc2)n1-c1ccccc1)N/N=C/c1ccncc1` is “inactive”; for `Sc1nnc(-c2ccncc2)n1-c1ccccc1` it is “inactive”.
The same measure, in the same setting: the entry for `Sc1nnc(CSc2nnc(-c3ccncc3)n2-c2ccccc2)o1` is “inactive”; for `Cc1ccc(-n2c(S)nnc2CSc2nnc(-c3ccncc3)n2-c2ccccc2)cc1` it is “inactive”.
For `S=c1n(CN2CCN(Cn3nc(-c4ccncc4)n(-c4ccccc4)c3=S)CC2)nc(-c2ccncc2)n1-c1ccccc1`, the “inhibition zone (IZ)” value was “inactive”.
On the same count and under the same terms, the entry for `O=C(CSc1nnc(-c2ccncc2)n1-c1ccccc1)N/N=C/c1c(Cl)cccc1Cl` is “inactive”; for `Cc1ccc(NC(=S)NNC(=O)CSc2nnc(-c3ccncc3)n2-c2ccccc2)cc1` it is “inactive”.

The experiment is the same for the next values; noted with them: ATCC 25922, 18 h, read-out: IZ.
Consider `CC(C)CSc1nnc(-c2ccncc2)n1-c1ccccc1`, for which the zone of inhibition at 10000 µg/mL came to 25 mm.

The test system of another experiment is Yersinia pseudotuberculosis. In words: Antimicrobial activity against Yersinia pseudotuberculosis ATCC 911 at 10 mg/mL after 18 hrs by agar-well diffusion method. Type of experiment: functional.
Conditions: not given
The method in brief:
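Bacteria suspended in Mueller Hinton broth at about 10⁶ cfu/mL, flood-inoculated onto Mueller Hinton agar and dried. Test substance placed into 5-mm wells bored with a sterile cork-borer. Incubation 18 h at 35 °C, then the inhibition zone around each well measured.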
For `NNC(=O)CSc1nnc(-c2ccncc2)n1-c1ccccc1`, the “inhibition zone (IZ)” value is “inactive”.
Same read-out and setting: to `O=C(CSc1nnc(-c2ccncc2)n1-c1ccccc1)N/N=C/c1ccncc1` belongs “inactive”; to `Sc1nnc(-c2ccncc2)n1-c1ccccc1`, “inactive”.
Still for that read-out and setting: to `Sc1nnc(CSc2nnc(-c3ccncc3)n2-c2ccccc2)o1` belongs “inactive”; to `Cc1ccc(-n2c(S)nnc2CSc2nnc(-c3ccncc3)n2-c2ccccc2)cc1`, “inactive”.
On the same count and under the same terms, to `S=c1n(CN2CCN(Cn3nc(-c4ccncc4)n(-c4ccccc4)c3=S)CC2)nc(-c2ccncc2)n1-c1ccccc1` belongs “inactive”; to `O=C(CSc1nnc(-c2ccncc2)n1-c1ccccc1)N/N=C/c1c(Cl)cccc1Cl`, “inactive”.
`Cc1ccc(NC(=S)NNC(=O)CSc2nnc(-c3ccncc3)n2-c2ccccc2)cc1`: the “inhibition zone (IZ)” value is “inactive”.

Staying with this experiment, now noted: ATCC 911, 18 h, read-out: IZ.
As to `CC(C)CSc1nnc(-c2ccncc2)n1-c1ccccc1`, the zone of inhibition at 10000 µg/mL was 30 mm.

In another experiment the test system is Pseudomonas aeruginosa. In words: Antimicrobial activity against Pseudomonas aeruginosa ATCC 27853 at 10 mg/mL after 18 hrs by agar-well diffusion method. Type of experiment: functional.
Conditions: not given
The essentials: as §1
With `NNC(=O)CSc1nnc(-c2ccncc2)n1-c1ccccc1`, the “inhibition zone (IZ)” value was “inactive”.
`O=C(CSc1nnc(-c2ccncc2)n1-c1ccccc1)N/N=C/c1ccncc1`: the “inhibition zone (IZ)” value was “inactive”.
In the case of `Sc1nnc(-c2ccncc2)n1-c1ccccc1`, the “inhibition zone (IZ)” value was “inactive”.
Same read-out and setting: the entry for `Sc1nnc(CSc2nnc(-c3ccncc3)n2-c2ccccc2)o1` is “inactive”; for `Cc1ccc(-n2c(S)nnc2CSc2nnc(-c3ccncc3)n2-c2ccccc2)cc1` it is “inactive”; for `S=c1n(CN2CCN(Cn3nc(-c4ccncc4)n(-c4ccccc4)c3=S)CC2)nc(-c2ccncc2)n1-c1ccccc1` it is “inactive”.
Still for that read-out and setting: the entry for `O=C(CSc1nnc(-c2ccncc2)n1-c1ccccc1)N/N=C/c1c(Cl)cccc1Cl` is “inactive”; for `Cc1ccc(NC(=S)NNC(=O)CSc2nnc(-c3ccncc3)n2-c2ccccc2)cc1` it is “inactive”.

Staying with this experiment, now noted: ATCC 27853, 18 h, read-out: IZ.
As for `CC(C)CSc1nnc(-c2ccncc2)n1-c1ccccc1`, the zone of inhibition at 10000 µg/mL stood at 30 mm.

The test system of the next experiment is Enterococcus faecalis. In words: Antimicrobial activity against Enterococcus faecalis ATCC 29212 at 10 mg/mL after 18 hrs by agar-well diffusion method.
Conditions: not given
Format: functional. The essentials: as §1
With `NNC(=O)CSc1nnc(-c2ccncc2)n1-c1ccccc1`, the “inhibition zone (IZ)” value is “inactive”.
Same read-out and setting: to `O=C(CSc1nnc(-c2ccncc2)n1-c1ccccc1)N/N=C/c1ccncc1` belongs “inactive”; to `Sc1nnc(-c2ccncc2)n1-c1ccccc1`, “inactive”.
Still for that read-out and setting: the entry for `Sc1nnc(CSc2nnc(-c3ccncc3)n2-c2ccccc2)o1` is “inactive”; for `S=c1n(CN2CCN(Cn3nc(-c4ccncc4)n(-c4ccccc4)c3=S)CC2)nc(-c2ccncc2)n1-c1ccccc1` it is “inactive”; for `O=C(CSc1nnc(-c2ccncc2)n1-c1ccccc1)N/N=C/c1c(Cl)cccc1Cl` it is “inactive”.
`Cc1ccc(NC(=S)NNC(=O)CSc2nnc(-c3ccncc3)n2-c2ccccc2)cc1`: the “inhibition zone (IZ)” value was “inactive”.

The experiment is the same for the next values; noted with them: ATCC 29212, 18 h, read-out: IZ.
`CC(C)CSc1nnc(-c2ccncc2)n1-c1ccccc1`: the zone of inhibition at 10000 µg/mL amounted to 30 mm.
Still for that read-out and setting: to `Cc1ccc(-n2c(S)nnc2CSc2nnc(-c3ccncc3)n2-c2ccccc2)cc1` belongs 15 mm.

For a further experiment, the system named is Staphylococcus aureus. The experiment is described as follows: Antimicrobial activity against Staphylococcus aureus ATCC 25923 at 10 mg/mL after 18 hrs by agar-well diffusion method.
Conditions: not given
Format: functional. The method in brief: as §1
For the compound `NNC(=O)CSc1nnc(-c2ccncc2)n1-c1ccccc1`, the “inhibition zone (IZ)” value is “inactive”.
The same measure, in the same setting: the entry for `O=C(CSc1nnc(-c2ccncc2)n1-c1ccccc1)N/N=C/c1ccncc1` is “inactive”; for `Sc1nnc(-c2ccncc2)n1-c1ccccc1` it is “inactive”; for `Cc1ccc(-n2c(S)nnc2CSc2nnc(-c3ccncc3)n2-c2ccccc2)cc1` it is “inactive”.
Turning to `S=c1n(CN2CCN(Cn3nc(-c4ccncc4)n(-c4ccccc4)c3=S)CC2)nc(-c2ccncc2)n1-c1ccccc1`, the “inhibition zone (IZ)” value is “inactive”.
On the same count and under the same terms, the entry for `O=C(CSc1nnc(-c2ccncc2)n1-c1ccccc1)N/N=C/c1c(Cl)cccc1Cl` is “inactive”; for `Cc1ccc(NC(=S)NNC(=O)CSc2nnc(-c3ccncc3)n2-c2ccccc2)cc1` it is “inactive”.

The same experiment, now with this note: ATCC 25923, 18 h, read-out: IZ.
Consider `CC(C)CSc1nnc(-c2ccncc2)n1-c1ccccc1`, for which the zone of inhibition at 10000 µg/mL was 25 mm.
The same measure, in the same setting: to `Sc1nnc(CSc2nnc(-c3ccncc3)n2-c2ccccc2)o1` belongs 8 mm.

A further experiment relates to Bacillus cereus. The experiment is described as follows: Antimicrobial activity against Bacillus cereus 702 Roma at 10 mg/mL after 18 hrs by agar-well diffusion method. Type of experiment: functional.
Conditions: not given
The method in brief:
as §1
For the compound `NNC(=O)CSc1nnc(-c2ccncc2)n1-c1ccccc1`, the “inhibition zone (IZ)” value is “inactive”.
With `O=C(CSc1nnc(-c2ccncc2)n1-c1ccccc1)N/N=C/c1ccncc1`, the “inhibition zone (IZ)” value was “inactive”.
For the compound `Sc1nnc(-c2ccncc2)n1-c1ccccc1`, the “inhibition zone (IZ)” value was “inactive”.
Still for that read-out and setting: the entry for `S=c1n(CN2CCN(Cn3nc(-c4ccncc4)n(-c4ccccc4)c3=S)CC2)nc(-c2ccncc2)n1-c1ccccc1` is “inactive”; for `O=C(CSc1nnc(-c2ccncc2)n1-c1ccccc1)N/N=C/c1c(Cl)cccc1Cl` it is “inactive”.
On the same count and under the same terms, the entry for `Cc1ccc(NC(=S)NNC(=O)CSc2nnc(-c3ccncc3)n2-c2ccccc2)cc1` is “inactive”.

Staying with this experiment, now noted: read-out: IZ.
Take `CC(C)CSc1nnc(-c2ccncc2)n1-c1ccccc1`: the zone of inhibition at 10000 µg/mL amounted to 30 mm.
On to `Sc1nnc(CSc2nnc(-c3ccncc3)n2-c2ccccc2)o1`, for which the zone of inhibition at 10000 µg/mL amounted to 6 mm.
On the same count and under the same terms, the figure for `Cc1ccc(-n2c(S)nnc2CSc2nnc(-c3ccncc3)n2-c2ccccc2)cc1` is 6 mm.

The next experiment relates to Candida tropicalis. The experiment is described as follows: Antimicrobial activity against Candida tropicalis ATCC 13803 at 10 mg/mL after 18 hrs by agar-well diffusion method. Type of experiment: functional.
Conditions: not given
The essentials: (§2)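 Candida cultures were suspended in Mueller Hinton broth at about 10⁶ cfu/mL, flood-inoculated onto Sabouraud dextrose agar and dried. Test solution was loaded into 5-mm wells bored in the agar. Plates were incubated 18 h at 35 °C, and activity was scored as the inhibition zone around each well.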
For `NNC(=O)CSc1nnc(-c2ccncc2)n1-c1ccccc1`, the “inhibition zone (IZ)” value is “inactive”.
As for `O=C(CSc1nnc(-c2ccncc2)n1-c1ccccc1)N/N=C/c1ccncc1`, the “inhibition zone (IZ)” value was “inactive”.
With `Sc1nnc(-c2ccncc2)n1-c1ccccc1`, the “inhibition zone (IZ)” value was “inactive”.
Still for that read-out and setting: to `Cc1ccc(-n2c(S)nnc2CSc2nnc(-c3ccncc3)n2-c2ccccc2)cc1` belongs “inactive”; to `S=c1n(CN2CCN(Cn3nc(-c4ccncc4)n(-c4ccccc4)c3=S)CC2)nc(-c2ccncc2)n1-c1ccccc1`, “inactive”.
The same measure, in the same setting: to `O=C(CSc1nnc(-c2ccncc2)n1-c1ccccc1)N/N=C/c1c(Cl)cccc1Cl` belongs “inactive”.

Still in this experiment, the particulars now being: ATCC 13803, 18 h, read-out: IZ.
Turning to `CC(C)CSc1nnc(-c2ccncc2)n1-c1ccccc1`, the zone of inhibition at 10000 µg/mL was 8 mm.
Regarding `Sc1nnc(CSc2nnc(-c3ccncc3)n2-c2ccccc2)o1`, the zone of inhibition at 10000 µg/mL worked out at 6 mm.
For the compound `Cc1ccc(NC(=S)NNC(=O)CSc2nnc(-c3ccncc3)n2-c2ccccc2)cc1`, the zone of inhibition at 10000 µg/mL was determined as 7 mm.

The subject of another experiment is Candida albicans. In words: Antimicrobial activity against Candida albicans ATCC 60193 at 10 mg/mL after 18 hrs by agar-well diffusion method. Format: functional.
Conditions: not given
The method in brief:
as §2
In the case of `NNC(=O)CSc1nnc(-c2ccncc2)n1-c1ccccc1`, the “inhibition zone (IZ)” value was “inactive”.
On the same count and under the same terms, the entry for `O=C(CSc1nnc(-c2ccncc2)n1-c1ccccc1)N/N=C/c1ccncc1` is “inactive”.
The same measure, in the same setting: to `Sc1nnc(-c2ccncc2)n1-c1ccccc1` belongs “inactive”.
Same read-out and setting: to `Cc1ccc(-n2c(S)nnc2CSc2nnc(-c3ccncc3)n2-c2ccccc2)cc1` belongs “inactive”.
Consider `S=c1n(CN2CCN(Cn3nc(-c4ccncc4)n(-c4ccccc4)c3=S)CC2)nc(-c2ccncc2)n1-c1ccccc1`, for which the “inhibition zone (IZ)” value was “inactive”.
On the same count and under the same terms, the entry for `O=C(CSc1nnc(-c2ccncc2)n1-c1ccccc1)N/N=C/c1c(Cl)cccc1Cl` is “inactive”.

Staying with this experiment, now noted: ATCC 60193, 18 h, read-out: IZ.
`CC(C)CSc1nnc(-c2ccncc2)n1-c1ccccc1`: the zone of inhibition at 10000 µg/mL stood at 8 mm.
Still for that read-out and setting: to `Sc1nnc(CSc2nnc(-c3ccncc3)n2-c2ccccc2)o1` belongs 6 mm; to `Cc1ccc(NC(=S)NNC(=O)CSc2nnc(-c3ccncc3)n2-c2ccccc2)cc1`, 7 mm.
